According to ChEMBL document CHEMBL5653631, “A Potent and Selective ULK1 Inhibitor Suppresses Autophagy and Sensitizes Cancer Cells to Nutrient Stress” (iScience, 2018):
Each block holds one compound with its values, some of them ahead of it.

How the values were obtained:
[1] = biological target: 5'-AMP-activated protein kinase catalytic subunit alpha-2 (Homo sapiens) (UniProt P54646); experiment: Inhibition of human recombinant AMPKa2 at 500 nM in presence of ATP by radiometric assay relative to control
Method in brief: (§1)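 Panel of 327 recombinant human kinases, each assayed in vitro by radiometric activity assay in duplicate at a single inhibitor concentration per compound, chosen with reference to its ULK1 inhibition. Activity remaining was expressed as percent of vehicle control, and percent inhibition was calculated as 100 minus percent activity remaining.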

[2] = biological target: T1, Serine/threonine-protein kinase A-Raf (Homo sapiens) (UniProt P10398); experiment: Inhibition of human recombinant ARAF at 500 nM related to control ULK1; method in brief: as §1
T1 sequence (whole entry): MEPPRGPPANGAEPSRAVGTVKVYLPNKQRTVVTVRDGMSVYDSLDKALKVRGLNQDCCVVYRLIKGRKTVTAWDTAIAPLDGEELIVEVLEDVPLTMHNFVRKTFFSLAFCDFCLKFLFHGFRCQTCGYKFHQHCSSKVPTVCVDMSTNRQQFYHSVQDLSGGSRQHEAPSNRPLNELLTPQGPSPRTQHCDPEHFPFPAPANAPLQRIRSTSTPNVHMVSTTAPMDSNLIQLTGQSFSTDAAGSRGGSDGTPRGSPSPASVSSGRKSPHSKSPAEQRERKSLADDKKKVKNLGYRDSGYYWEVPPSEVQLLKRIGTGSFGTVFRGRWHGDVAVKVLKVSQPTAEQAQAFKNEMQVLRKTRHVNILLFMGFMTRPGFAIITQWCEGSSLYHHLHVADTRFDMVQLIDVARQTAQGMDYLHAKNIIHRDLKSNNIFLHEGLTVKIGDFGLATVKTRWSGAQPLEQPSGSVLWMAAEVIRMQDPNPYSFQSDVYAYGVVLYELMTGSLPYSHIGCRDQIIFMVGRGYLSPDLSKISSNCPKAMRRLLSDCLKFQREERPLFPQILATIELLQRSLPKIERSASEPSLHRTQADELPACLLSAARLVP

[3] = biological target: T2, Serine/threonine-protein kinase 17A (Homo sapiens) (UniProt Q9UEE5); experiment: Inhibition of human recombinant DRAK1 at 500 nM related to control ULK1
T2 sequence (whole entry): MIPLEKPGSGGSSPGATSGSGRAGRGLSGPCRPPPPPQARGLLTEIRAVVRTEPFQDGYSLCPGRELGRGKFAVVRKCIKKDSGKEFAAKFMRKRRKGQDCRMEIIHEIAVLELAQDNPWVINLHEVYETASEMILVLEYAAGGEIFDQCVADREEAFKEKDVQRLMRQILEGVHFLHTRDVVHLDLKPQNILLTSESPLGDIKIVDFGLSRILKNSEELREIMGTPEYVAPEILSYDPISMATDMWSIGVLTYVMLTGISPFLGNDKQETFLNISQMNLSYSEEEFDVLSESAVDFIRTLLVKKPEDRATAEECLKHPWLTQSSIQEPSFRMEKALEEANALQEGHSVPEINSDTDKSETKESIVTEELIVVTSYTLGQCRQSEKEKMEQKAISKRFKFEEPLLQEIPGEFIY

[4] = biological target: [Pyruvate dehydrogenase (acetyl-transferring)] kinase isozyme 4, mitochondrial (Homo sapiens) (UniProt Q16654); experiment: Inhibition of human recombinant PDHK4 at 500 nM related to control ULK1
[5] = biological target: T3, Testis-specific serine/threonine-protein kinase 4 (Homo sapiens) (UniProt Q6SA08); experiment: Inhibition of human recombinant TSSK4 at 500 nM related to control ULK1
T3 sequence (whole entry): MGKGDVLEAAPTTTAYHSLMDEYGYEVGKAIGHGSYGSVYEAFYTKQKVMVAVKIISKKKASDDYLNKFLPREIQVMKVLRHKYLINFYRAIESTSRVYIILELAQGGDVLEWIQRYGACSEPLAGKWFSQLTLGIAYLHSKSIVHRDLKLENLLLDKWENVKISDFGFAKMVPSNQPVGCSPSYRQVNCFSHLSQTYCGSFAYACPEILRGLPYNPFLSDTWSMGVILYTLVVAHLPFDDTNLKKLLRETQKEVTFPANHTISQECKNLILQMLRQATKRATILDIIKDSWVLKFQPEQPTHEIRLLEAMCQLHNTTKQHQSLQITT

[6] = biological target: Serine/threonine-protein kinase ULK1 (Homo sapiens, UniProt O75385); experiment: Inhibition of human ULK1
[7] = biological target: T1, Serine/threonine-protein kinase A-Raf (Homo sapiens); experiment: Inhibition of human recombinant ARAF at 15 nM in presence of ATP by radiometric assay relative to control; method in brief: as §1
[8] = biological target: Tyrosine-protein kinase Fyn (Homo sapiens) (UniProt P06241); experiment: Inhibition of human recombinant FYN at 15 nM related to control ULK1
[9] = biological target: T4, Testis-specific serine/threonine-protein kinase 2 (Homo sapiens) (UniProt Q96PF2); experiment: Inhibition of human recombinant TSSK2 at 15 nM related to control ULK1
T4 sequence (whole entry): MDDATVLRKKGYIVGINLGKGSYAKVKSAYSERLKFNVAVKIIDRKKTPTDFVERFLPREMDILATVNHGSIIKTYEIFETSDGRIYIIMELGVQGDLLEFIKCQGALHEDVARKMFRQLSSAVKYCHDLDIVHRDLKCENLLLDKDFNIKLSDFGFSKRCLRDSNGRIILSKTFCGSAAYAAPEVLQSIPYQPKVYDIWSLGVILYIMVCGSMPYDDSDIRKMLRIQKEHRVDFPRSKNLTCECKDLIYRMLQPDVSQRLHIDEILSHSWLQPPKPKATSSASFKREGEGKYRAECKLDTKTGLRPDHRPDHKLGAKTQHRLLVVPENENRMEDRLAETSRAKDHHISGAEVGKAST

[10] = biological target: Serine/threonine-protein kinase WNK3 (Homo sapiens) (UniProt Q9BYP7); experiment: Inhibition of human recombinant Wnk3 at 15 nM related to control ULK1
[11] = biological target: Homeodomain-interacting protein kinase 1 (Homo sapiens) (UniProt Q86Z02); experiment: Inhibition of human recombinant HIPK1 at 40 nM in presence of ATP by radiometric assay relative to control
[12] = biological target: Ribosomal protein S6 kinase alpha-2 (Homo sapiens) (UniProt Q15349); experiment: Inhibition of human recombinant RSK3 at 40 nM in presence of ATP by radiometric assay relative to control
[13] = biological target: Serine/threonine-protein kinase 33 (Homo sapiens) (UniProt Q9BYT3); experiment: Inhibition of human recombinant STK33 at 40 nM related to control ULK1

Chain of 5'-AMP-activated protein kinase catalytic subunit alpha-2 (Homo sapiens) (P54646 whole entry, looked up): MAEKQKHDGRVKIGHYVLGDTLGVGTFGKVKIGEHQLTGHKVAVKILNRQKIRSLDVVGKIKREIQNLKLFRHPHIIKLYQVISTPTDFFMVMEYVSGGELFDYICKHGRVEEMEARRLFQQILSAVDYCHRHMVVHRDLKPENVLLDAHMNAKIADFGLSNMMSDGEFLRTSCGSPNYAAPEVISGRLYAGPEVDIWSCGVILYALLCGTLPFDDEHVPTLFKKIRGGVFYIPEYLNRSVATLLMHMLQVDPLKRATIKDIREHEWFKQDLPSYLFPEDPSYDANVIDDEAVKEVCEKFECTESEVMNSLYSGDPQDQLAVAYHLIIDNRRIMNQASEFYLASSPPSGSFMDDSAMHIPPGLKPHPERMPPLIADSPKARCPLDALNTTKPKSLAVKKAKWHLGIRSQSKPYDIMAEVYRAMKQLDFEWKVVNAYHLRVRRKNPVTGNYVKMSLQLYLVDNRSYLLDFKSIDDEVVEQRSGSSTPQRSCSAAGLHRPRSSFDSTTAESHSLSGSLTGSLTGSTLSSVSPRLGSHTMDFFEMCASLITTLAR
Chain of Homeodomain-interacting protein kinase 1 (Homo sapiens) (Q86Z02 whole entry, looked up): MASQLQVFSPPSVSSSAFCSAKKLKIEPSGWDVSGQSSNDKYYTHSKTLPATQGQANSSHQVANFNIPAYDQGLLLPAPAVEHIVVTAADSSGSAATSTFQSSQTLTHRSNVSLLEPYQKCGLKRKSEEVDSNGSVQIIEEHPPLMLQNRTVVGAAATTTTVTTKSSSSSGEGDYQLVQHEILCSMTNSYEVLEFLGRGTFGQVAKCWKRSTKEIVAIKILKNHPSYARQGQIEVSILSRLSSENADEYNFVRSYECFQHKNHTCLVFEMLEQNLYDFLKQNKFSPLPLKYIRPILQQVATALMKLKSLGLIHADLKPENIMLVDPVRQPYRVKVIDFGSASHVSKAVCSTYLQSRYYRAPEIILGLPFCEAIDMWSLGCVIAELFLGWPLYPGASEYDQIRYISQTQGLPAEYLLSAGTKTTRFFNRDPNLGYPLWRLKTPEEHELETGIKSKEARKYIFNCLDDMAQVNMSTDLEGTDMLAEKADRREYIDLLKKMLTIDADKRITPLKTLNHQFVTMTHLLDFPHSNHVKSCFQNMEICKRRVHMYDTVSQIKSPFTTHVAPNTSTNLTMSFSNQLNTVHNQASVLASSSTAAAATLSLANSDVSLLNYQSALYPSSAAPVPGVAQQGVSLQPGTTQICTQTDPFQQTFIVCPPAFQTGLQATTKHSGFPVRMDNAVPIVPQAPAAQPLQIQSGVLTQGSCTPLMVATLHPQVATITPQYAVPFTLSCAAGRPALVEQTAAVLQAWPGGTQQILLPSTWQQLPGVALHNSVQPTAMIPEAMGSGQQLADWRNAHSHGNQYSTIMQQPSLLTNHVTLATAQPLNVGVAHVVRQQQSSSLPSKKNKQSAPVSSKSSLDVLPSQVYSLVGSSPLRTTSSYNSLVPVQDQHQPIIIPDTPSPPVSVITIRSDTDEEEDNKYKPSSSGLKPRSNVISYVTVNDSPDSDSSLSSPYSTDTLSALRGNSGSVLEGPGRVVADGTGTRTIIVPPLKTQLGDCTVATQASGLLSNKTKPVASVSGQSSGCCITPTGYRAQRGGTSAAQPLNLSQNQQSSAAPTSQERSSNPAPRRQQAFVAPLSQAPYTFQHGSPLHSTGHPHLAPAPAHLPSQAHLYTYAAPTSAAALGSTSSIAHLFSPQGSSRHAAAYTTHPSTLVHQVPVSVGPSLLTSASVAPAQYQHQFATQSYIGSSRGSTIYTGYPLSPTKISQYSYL
Chain of Serine/threonine-protein kinase WNK3 (Homo sapiens) (Q9BYP7 whole entry): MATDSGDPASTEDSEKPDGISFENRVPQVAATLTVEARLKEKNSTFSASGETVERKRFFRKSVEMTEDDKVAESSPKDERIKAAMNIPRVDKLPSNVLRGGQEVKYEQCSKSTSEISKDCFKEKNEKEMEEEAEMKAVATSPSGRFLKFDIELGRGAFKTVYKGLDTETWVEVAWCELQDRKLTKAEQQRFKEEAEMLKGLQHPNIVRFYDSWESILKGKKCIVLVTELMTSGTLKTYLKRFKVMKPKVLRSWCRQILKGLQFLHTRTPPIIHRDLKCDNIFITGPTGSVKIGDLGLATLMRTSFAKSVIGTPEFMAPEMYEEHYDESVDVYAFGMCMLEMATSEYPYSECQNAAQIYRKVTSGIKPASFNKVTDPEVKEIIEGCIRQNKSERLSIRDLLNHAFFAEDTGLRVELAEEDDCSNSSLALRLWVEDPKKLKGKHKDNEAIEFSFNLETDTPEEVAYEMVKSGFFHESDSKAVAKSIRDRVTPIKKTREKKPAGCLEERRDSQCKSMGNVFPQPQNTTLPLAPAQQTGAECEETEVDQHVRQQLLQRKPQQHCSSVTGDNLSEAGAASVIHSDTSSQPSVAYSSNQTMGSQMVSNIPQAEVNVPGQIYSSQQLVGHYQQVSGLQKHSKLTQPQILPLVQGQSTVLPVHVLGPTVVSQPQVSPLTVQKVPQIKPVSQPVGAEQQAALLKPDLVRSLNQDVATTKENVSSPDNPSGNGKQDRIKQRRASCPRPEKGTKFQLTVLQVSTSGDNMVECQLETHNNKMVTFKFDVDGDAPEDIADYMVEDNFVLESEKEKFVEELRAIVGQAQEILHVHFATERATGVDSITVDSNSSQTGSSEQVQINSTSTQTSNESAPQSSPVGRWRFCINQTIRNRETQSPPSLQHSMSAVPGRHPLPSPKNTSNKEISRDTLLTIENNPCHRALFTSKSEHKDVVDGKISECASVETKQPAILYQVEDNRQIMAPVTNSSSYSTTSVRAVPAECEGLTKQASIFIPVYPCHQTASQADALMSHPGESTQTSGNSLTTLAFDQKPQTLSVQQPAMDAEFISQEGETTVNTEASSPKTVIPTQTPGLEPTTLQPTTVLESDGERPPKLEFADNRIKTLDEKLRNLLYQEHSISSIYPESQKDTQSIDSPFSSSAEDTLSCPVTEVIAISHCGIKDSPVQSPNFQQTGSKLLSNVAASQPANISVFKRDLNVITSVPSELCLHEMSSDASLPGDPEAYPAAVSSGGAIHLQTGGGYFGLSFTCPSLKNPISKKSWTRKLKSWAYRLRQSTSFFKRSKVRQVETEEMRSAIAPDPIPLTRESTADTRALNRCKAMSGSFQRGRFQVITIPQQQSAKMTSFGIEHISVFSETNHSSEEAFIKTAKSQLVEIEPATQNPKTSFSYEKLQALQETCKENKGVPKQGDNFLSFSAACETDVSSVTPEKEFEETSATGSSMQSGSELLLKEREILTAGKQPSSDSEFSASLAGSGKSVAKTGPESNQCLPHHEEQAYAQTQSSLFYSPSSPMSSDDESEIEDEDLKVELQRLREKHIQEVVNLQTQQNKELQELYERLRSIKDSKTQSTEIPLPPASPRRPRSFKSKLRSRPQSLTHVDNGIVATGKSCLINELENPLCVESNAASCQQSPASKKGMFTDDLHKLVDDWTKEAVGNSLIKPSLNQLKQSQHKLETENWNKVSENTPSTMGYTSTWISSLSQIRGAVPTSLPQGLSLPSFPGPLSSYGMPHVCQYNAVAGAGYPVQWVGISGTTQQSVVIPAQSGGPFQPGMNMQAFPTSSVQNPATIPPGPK
Chain of [Pyruvate dehydrogenase (acetyl-transferring)] kinase isozyme 4, mitochondrial (Homo sapiens) (Q16654 whole entry, looked up): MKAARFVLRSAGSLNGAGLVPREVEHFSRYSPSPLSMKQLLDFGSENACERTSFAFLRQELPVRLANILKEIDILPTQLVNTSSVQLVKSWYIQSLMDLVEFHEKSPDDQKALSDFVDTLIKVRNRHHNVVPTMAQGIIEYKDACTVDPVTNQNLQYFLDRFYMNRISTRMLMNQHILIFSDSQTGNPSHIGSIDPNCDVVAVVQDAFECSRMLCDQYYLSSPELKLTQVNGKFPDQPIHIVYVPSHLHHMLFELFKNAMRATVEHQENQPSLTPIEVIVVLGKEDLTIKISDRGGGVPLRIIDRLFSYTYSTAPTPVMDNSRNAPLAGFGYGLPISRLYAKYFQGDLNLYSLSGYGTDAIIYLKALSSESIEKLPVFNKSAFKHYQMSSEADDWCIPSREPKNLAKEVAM
Chain of Serine/threonine-protein kinase ULK1 (O75385 whole entry): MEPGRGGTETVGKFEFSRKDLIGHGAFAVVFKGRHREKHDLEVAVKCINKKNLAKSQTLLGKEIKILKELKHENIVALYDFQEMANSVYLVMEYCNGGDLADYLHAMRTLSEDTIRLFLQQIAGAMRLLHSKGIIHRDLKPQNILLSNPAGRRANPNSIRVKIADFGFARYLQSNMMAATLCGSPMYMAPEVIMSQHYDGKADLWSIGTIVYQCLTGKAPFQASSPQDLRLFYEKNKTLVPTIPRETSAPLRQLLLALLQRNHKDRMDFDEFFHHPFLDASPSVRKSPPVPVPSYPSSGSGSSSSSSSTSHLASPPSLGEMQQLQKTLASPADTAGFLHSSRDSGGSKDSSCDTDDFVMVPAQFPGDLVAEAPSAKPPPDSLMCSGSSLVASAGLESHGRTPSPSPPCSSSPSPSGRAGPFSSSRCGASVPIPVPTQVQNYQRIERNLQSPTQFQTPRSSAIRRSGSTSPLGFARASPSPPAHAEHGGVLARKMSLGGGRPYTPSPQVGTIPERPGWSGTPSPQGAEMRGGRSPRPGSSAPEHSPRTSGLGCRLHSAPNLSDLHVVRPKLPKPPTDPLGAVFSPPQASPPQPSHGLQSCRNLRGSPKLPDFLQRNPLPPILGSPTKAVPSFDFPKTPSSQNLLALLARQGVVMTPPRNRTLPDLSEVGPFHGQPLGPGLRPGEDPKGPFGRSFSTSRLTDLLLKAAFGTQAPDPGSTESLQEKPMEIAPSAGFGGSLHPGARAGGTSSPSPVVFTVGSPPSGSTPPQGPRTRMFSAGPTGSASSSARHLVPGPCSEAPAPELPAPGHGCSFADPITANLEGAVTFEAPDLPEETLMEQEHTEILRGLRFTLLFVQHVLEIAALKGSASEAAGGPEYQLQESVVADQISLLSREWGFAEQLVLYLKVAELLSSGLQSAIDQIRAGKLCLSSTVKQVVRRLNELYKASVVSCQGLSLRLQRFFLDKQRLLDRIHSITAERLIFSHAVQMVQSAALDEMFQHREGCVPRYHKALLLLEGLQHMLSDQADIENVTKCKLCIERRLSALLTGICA

- inhibition [1]: 57%
- fold change (FC) [2]: 0
- fold change (FC) [3]: 0
- fold change (FC) [4]: 0.07
- fold change (FC) [5]: 0
SMILES: CNC(=O)c1ccccc1Oc1nc(Nc2cc(OC)c(OC)c(OC)c2)ncc1Br

- IC50 [6]: 1.6 nM
- inhibition [7]: 6%
- fold change (FC) [8]: 0.18
- fold change (FC) [9]: 0.01
- fold change (FC) [10]: 0
SMILES: CC(C)[C@H](NC(=O)c1cc(-c2cnn3cc(-c4ccc(OCCN5CCCCC5)cc4)cnc23)cs1)C(F)(F)F

- inhibition [11]: 0%
- inhibition [12]: 0%
- fold change (FC) [13]: 0.26
SMILES: O=C(N[C@@H](C1CC1)C(F)(F)F)c1cc(-c2cnn3cc(-c4ccc(F)cc4)cnc23)cs1
